Our source for the Activity and Ratio values is ChEMBL document CHEMBL4622961, “Design, Synthesis, and Preliminary Immunological Studies of MUC1-Based Antitumor Vaccines Adjuvanted with R- and S-FSL-1” (2020).

Assay [1] concerns Peritoneal macrophage. The experiment in a line: Adjuvanted-antitumor vaccine activity in C57BL/6 mouse peritoneal macrophages assessed as induction of IL-6 production after 24 hrs by ELISA. The assay is classed as functional, cell-based. In outline: (§1)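 Peritoneal macrophages were harvested from C57BL/6 mice and incubated with the adjuvanted vaccine constructs. IL-6 and IL-12 released into the culture supernatant were quantified against a PBS control. Values are given as mean ± SD.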

The test system of assay [2] is Peritoneal macrophage. The experiment in a line: Adjuvanted-antitumor vaccine activity in C57BL/6 mouse peritoneal macrophages assessed as induction of IL-12 production after 24 hrs by ELISA. The assay is classed as functional, cell-based. In outline:
as §1

Assay [3] concerns Mus musculus. The assay is described as follows: Adjuvanted-antitumor vaccine activity in C57BL/6 mouse assessed as induction of IgG production in serum at 4 nmol, ip administered […] and measured after 1 week post last dose by ELISA. The assay is classed as functional, organism-based. In outline: (§2)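 Female C57BL/6 mice, immunized intraperitoneally on days 0, 14, 28 and 42 (PBS group as control). Sera were collected 1 week after the last dose. ELISA measured total IgG titer or the IgG1, IgG2b, IgG2c and IgG3 isotypes. Values are given as mean ± SD.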

For assay [4], the system named is Mus musculus. The experiment in a line: Adjuvanted-antitumor vaccine activity in C57BL/6 mouse assessed as potentiation of MUC1 specific Th2 immune response by measuring increase in serum IgG1 level at 4 nmol, ip administered on […] and measured after 1 week post last dose by ELISA. The assay is classed as functional, organism-based. In outline: as §2
Assay [5] relates to Mus musculus. The experiment in a line: Aduvanted-antitumor vaccine activity in C57BL/6 mouse assessed as potentiation of MUC1 specific Th1 immune response by measuring increase in serum IgG2c level at 4 nmol, ip administered […] and measured after 1 week post last dose by ELISA. The assay is classed as functional, organism-based. In outline:
as §2

Assay [6] concerns Mus musculus. The experiment in a line: Adjuvanted-antitumor vaccine activity in C57BL/6 mouse assessed as potentiation of MUC1 mediated immune response by measuring increase in serum IgG2b level at 4 nmol, ip administered on […] and measured after 1 week post last dose by ELISA. The assay is classed as functional, organism-based. In outline:
as §2

For assay [7], the system named is Mus musculus. The assay is described as follows: Adjuvanted-antitumor vaccine activity in C57BL/6 mouse assessed as potentiation of MUC1 mediated immune response by measuring increase in serum IgG3 level at 4 nmol, ip administered on […] and measured after 1 week post last dose by ELISA. The assay is classed as functional, organism-based. In outline: as §2
Assay [8] relates to Mus musculus. The experiment in a line: Adjuvanted-antitumor vaccine activity in C57BL/6 mouse assessed as induction of MUC1-specific antisera production by measuring binding activity with MCF7 cells expressing MUC1 at 4 nmol, ip administered on […] and measured after 1 week post-last dose by incubating cells with compound-immunized mouse sera for 1 hr by FACS analysis. The assay is classed as functional, organism-based. In outline: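 Antisera were collected 1 week after the fourth ip immunization (days 0, 14, 28, 42) of female C57BL/6 mice. MUC1-expressing human breast cancer MCF-7 cells were incubated with the antisera, then with FITC-labelled goat anti-mouse antibody, and binding was read by flow cytometry. The PBS-immunized group served as control.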

The subject of assay [9] is Mus musculus. The experiment in a line: Adjuvanted-antitumor vaccine activity in C57BL/6 mouse assessed as potentiation of Th1 mediated response by measuring increase in IFN-gamma level in splenocytes at 4 nmol, ip administered […] and measured after 1 week post-last dose by incubating splenocytes with MUC1 peptide for 48 hrs by ELISA. The assay is classed as functional, organism-based. In outline: (§3)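 Splenocytes came from female C57BL/6 mice immunized ip on days 0, 14, 28 and 42. They were restimulated in culture with MUC1 peptide (10 μg/mL), and IL-4, IL-6, IL-12 and IFN-γ were measured in the supernatants. A PBS-immunized group served as comparison.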

Assay [10] relates to Mus musculus. The assay is described as follows: Adjuvanted-antitumor vaccine activity in C57BL/6 mouse assessed as potentiation of Th1 mediated response by measuring increase in IL-12 level in splenocytes at 4 nmol, ip administered on […] and measured after 1 weeks post-last dose by incubating splenocytes with MUC1 peptide for 48 hrs by ELISA. The assay is classed as functional, organism-based. In outline:
as §3

The subject of assay [11] is Mus musculus. The assay is described as follows: Adjuvanted-antitumor vaccine activity in C57BL/6 mouse assessed as potentiation of Th2 mediated response by measuring increase in IL-6 level in splenocytes at 4 nmol, ip administered […] and measured after 1 weeks post-last dose by incubating splenocytes with MUC1 peptide for 48 hrs by ELISA. The assay is classed as functional, organism-based. In outline:
as §3

The subject of assay [12] is Mus musculus. The experiment in a line: Adjuvanted-antitumor vaccine activity in C57BL/6 mouse assessed as potentiation of Th2 mediated response by measuring increase in IL-4 level in splenocytes at 4 nmol, ip administered on […] and measured after 1 weeks post-last dose by incubating splenocytes with MUC1 peptide for 48 hrs by ELISA. The assay is classed as functional, organism-based. In outline:
as §3

Assay [13] has as its system Mus musculus. The assay is described as follows: Adjuvanted-antitumor vaccine activity in C57BL/6 mouse assessed as potentiation of MUC1 specific Th2 immune response by measuring ratio of IgG1 to IgG2c in serum at 4 nmol, ip administered […] and measured after 1 week post last dose by ELISA. The assay is classed as functional. In outline:
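Sera from female C57BL/6 mice given ip doses on days 0, 14, 28 and 42 were taken 1 week after the last dose. IgG1 and IgG2c were measured by ELISA and expressed as an IgG1/IgG2c ratio; a ratio above 1 was read as a Th2-type response.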

Activity calls are given as the source filed them. The calls are words filed in the database; no cut-off is given here.

As for `CCCCCCCCCCCCCCCC(=O)OC[C@@H](CSC[C@H](N)C(=O)NCC(=O)N[C@@H](CC(=O)O)C(=O)N1CCC[C@H]1C(=O)N[C@@H](CCCCN)C(=O)N[C@@H](Cc1c[nH]cn1)C(=O)N1CCC[C@H]1C(=O)N[C@@H](CCCCN)C(=O)N[C@@H](CO)C(=O)N[C@@H](Cc1ccccc1)C(=O)NCC(=O)NCC(=O)NCC(=O)N[C@@H](Cc1c[nH]cn1)C(=O)NCC(=O)N[C@H](C(=O)N[C@H](C(=O)N[C@@H](CO)C(=O)N[C@@H](C)C(=O)N1CCC[C@H]1C(=O)N[C@@H](CC(=O)O)C(=O)N[C@H](C(=O)N[C@@H](CCCNC(=N)N)C(=O)N1CCC[C@H]1C(=O)N[C@@H](C)C(=O)N1CCC[C@H]1C(=O)NCC(=O)N[C@@H](CO)C(=O)N[C@H](C(=O)N[C@@H](C)C(=O)N1CCC[C@H]1C(=O)N1CCC[C@H]1C(=O)N[C@@H](C)C(=O)O)[C@@H](C)O)[C@@H](C)O)[C@@H](C)O)C(C)C)OC(=O)CCCCCCCCCCCCCCC`, the outcome in [1], in assay [2], in assay [3], in assay [4], in assay [5] and in [6] was Active. The outcome in assay [7], in assay [8], in [9], in [10], in [11] and in assay [12] was Active. Moreover, the Ratio in assay [13] was over 1.
As for `CCCCCCCCCCCCCCCC(=O)OC[C@H](CSC[C@H](N)C(=O)NCC(=O)N[C@@H](CC(=O)O)C(=O)N1CCC[C@H]1C(=O)N[C@@H](CCCCN)C(=O)N[C@@H](Cc1c[nH]cn1)C(=O)N1CCC[C@H]1C(=O)N[C@@H](CCCCN)C(=O)N[C@@H](CO)C(=O)N[C@@H](Cc1ccccc1)C(=O)NCC(=O)NCC(=O)NCC(=O)N[C@@H](Cc1c[nH]cn1)C(=O)NCC(=O)N[C@H](C(=O)N[C@H](C(=O)N[C@@H](CO)C(=O)N[C@@H](C)C(=O)N1CCC[C@H]1C(=O)N[C@@H](CC(=O)O)C(=O)N[C@H](C(=O)N[C@@H](CCCNC(=N)N)C(=O)N1CCC[C@H]1C(=O)N[C@@H](C)C(=O)N1CCC[C@H]1C(=O)NCC(=O)N[C@@H](CO)C(=O)N[C@H](C(=O)N[C@@H](C)C(=O)N1CCC[C@H]1C(=O)N1CCC[C@H]1C(=O)N[C@@H](C)C(=O)O)[C@@H](C)O)[C@@H](C)O)[C@@H](C)O)C(C)C)OC(=O)CCCCCCCCCCCCCCC`, the result in assay [1], in assay [2], in assay [3], in assay [4], in [5] and in assay [6] was Active. The result in [7], in assay [8], in assay [9], in [10], in [11] and in assay [12] was Active. In [13], the Ratio is over 1.
